The source of these data is PMC9939367 (Acta Pharmaceutica Sinica. B, 2022).

Several values for one entry are separate records, joined by “and”; a condition that tells them apart may be missing. Identical values can stand only once.

The target in data set [1] is T1, human MOR (Homo sapiens, UniProt P35372). Type of data set: cell-based.
For data set [2], the target named is T1, human MOR. Format: cell-based. This is another data set of the same source.
The target in the next data set is S1R (σ1R) (Cavia porcellus, UniProt Q60492). Description: [3H]. Type of data set: binding. As to conditions: guinea pig brain membranes, 1 mmol/L DPH.
In data set [3] the test system is male Wistar rats. The data set can be described thus: Paw pressure test. Type of data set: in vivo, rat. As to conditions: for maximal efficacy, paw pressure: single i.p.
Data set [4] has as its system male Wistar rats. The data set can be described thus: Tail-flick test. Format: in vivo, rat. The conditions noted are these: for maximal effect, tail flick: single i.p. (Thermal pain tests record how soon the animal reacts.)
Data set [5] has as its system male Wistar rats. The data set can be described thus: Carrageenan-induced acute inflammatory pain, mechanical allodynia. As to conditions: for maximal effect, carrageenan mechanical allodynia: single i.p., ipsilateral paw. Type of data set: in vivo, rat.
For data set [6], the system named is male Wistar rats. Description: MIA-induced osteoarthritis pain, acute treatment, mechanical allodynia. Format: in vivo, rat. The conditions noted are these: for maximal effect, MIA mechanical allodynia: single i.p., ipsilateral paw.
Data set [7] relates to male Wistar rats. Description: Spared nerve injury. As to conditions: for maximal effect, SNI mechanical allodynia: single i.p., ipsilateral paw. Type of data set: in vivo, rat.
The test system of data set [8] is male Wistar rats. Format: in vivo, rat. As to conditions: 3 mg/kg i.p. The essentials:
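Male Wistar rats received i.p. vehicle (0.5% hydroxypropyl methylcellulose) or test compound, dose groups n = 7–10. The read-out 20 min after dosing was paw-pressure PPT, tail-flick TFL, or von Frey PWT in carrageenan-, MIA- and SNI-induced pain models. Dose–response curves were fitted to a four-parameter logistic (variable slope) by least-squares non-linear fitting. Efficacy at 3 mg/kg i.p. was calculated from each model's curve.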

Data set [9] has as its system male Wistar rats. The data set can be described thus: Intestinal transit inhibition. Type of data set: in vivo, rat.
For data set [10], the system named is male Wistar rats. The data set can be described thus: Whole body plethysmography. Type of data set: in vivo, rat.
A short description of data set [11]: Plasma and brain pharmacokinetics, 3 mg/kg i.p. single dose. Type of data set: in vivo. The conditions noted are these: rat. The method in brief:
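Male Wistar rats got a single 3 mg/kg i.p. dose: 48 rats, 8 sampling points, 6 per point. Blood went into heparinized tubes and was centrifuged 4 °C, 3700 × g, 10 min. Brains were homogenized in DPBS (1:5 w/w). After acetonitrile protein precipitation, LC–MS/MS quantified drug (LOQ 1 ng/mL plasma, 2 ng/g brain). AUC, Cmax, Tmax and t1/2 came from non-compartmental analysis. Brain-to-plasma ratio = AUC brain/AUC plasma.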

A short description of data set [12]: Plasma levels in the MIA study, repeated b.i.d. s.c. dosing. Type of data set: in vivo, rat. The essentials:
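MIA-injected male Wistar rats (n = 5/group) received 0.5, 1.5 or 3 mg/kg s.c. b.i.d. for 28 days, starting 14 days post-MIA. Caudal-vein blood was drawn on Day 1 (first dose) and Day 28 (last dose), 35–40 min post-dose, right after von Frey testing. Samples went into K2-EDTA tubes and were spun 4 °C, 3700 × g, 10 min. Acetonitrile precipitation preceded LC–MS/MS (LOQ 1 ng/mL). Values are mean ± SEM.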

Data set [13] in a line: Plasma pharmacokinetics in ferrets, single i.p. dose. Format: in vivo, ferret. The method in brief: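 Male ferrets received a single i.p. dose of 0.5 or 1 mg/kg. Serial blood was drawn via carotid catheter at predose, 5, 15, 30 min and 1, 2, 4, 7, 24 h. Samples went into heparinized tubes and were spun 4 °C, 3700 × g, 10 min. Plasma was acetonitrile-precipitated and measured by LC–MS/MS (LOQ 1 ng/mL). AUC and Cmax came from non-compartmental analysis.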

A further data set deals with MOR (Rattus norvegicus, UniProt P33535). The data set can be described thus: Brain MOR occupancy, ex vivo autoradiography with [3H]-DAMGO. Format: in vivo. As to conditions: ip, read-out: MOR occupancy, average, 3 mg/kg i.p.
The target of data set [14] is human MOR. The conditions noted are these: read-out: In vitro binding affinity (Ki), MOR; cited from earlier work.
The target of the next data set is human S1R. As to conditions: read-out: In vitro binding affinity (Ki), S1R; cited from earlier work.
The conditions of data set [15]: more than 180 targets; cited from earlier work.
A further data set deals with mice. The conditions noted are these: repeated b.i.d. administration for 10 days in mice; cited from earlier work.
Data set [16] relates to male ferrets (Mustela putorius furo). The data set can be described thus: Proemetic response in ferrets. The conditions noted are these: for emetic response (retching and vomiting, words) / nausea-like global score: 4 h observation.
Another data set concerns the target S1R (Rattus norvegicus, UniProt Q9R0C9). Description: Brain S1R occupancy, ex vivo autoradiography with [3H]-. Format: in vivo. As to conditions: morphine 10 mg/kg, oxycodone 3 mg/kg i.p., 30 min.

T1 sequence (P35372 whole entry): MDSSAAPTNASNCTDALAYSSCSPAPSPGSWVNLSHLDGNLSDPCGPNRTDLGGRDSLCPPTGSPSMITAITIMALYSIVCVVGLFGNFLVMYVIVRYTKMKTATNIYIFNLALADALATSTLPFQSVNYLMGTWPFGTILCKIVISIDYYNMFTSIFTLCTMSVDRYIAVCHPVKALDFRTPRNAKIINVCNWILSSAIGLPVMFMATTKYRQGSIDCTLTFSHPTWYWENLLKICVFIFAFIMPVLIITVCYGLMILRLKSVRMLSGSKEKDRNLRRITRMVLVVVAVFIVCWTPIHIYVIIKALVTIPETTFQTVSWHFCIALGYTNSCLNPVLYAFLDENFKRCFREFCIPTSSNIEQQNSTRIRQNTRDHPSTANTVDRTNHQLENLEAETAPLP
Sequence of S1R (σ1R) (Q60492 whole entry): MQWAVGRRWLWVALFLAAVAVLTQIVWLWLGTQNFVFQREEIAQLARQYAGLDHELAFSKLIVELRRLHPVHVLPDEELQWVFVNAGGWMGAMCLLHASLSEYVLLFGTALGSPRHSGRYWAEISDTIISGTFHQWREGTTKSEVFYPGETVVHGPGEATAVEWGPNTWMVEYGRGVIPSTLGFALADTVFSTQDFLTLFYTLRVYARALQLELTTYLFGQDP
Sequence of S1R (Q9R0C9 whole entry): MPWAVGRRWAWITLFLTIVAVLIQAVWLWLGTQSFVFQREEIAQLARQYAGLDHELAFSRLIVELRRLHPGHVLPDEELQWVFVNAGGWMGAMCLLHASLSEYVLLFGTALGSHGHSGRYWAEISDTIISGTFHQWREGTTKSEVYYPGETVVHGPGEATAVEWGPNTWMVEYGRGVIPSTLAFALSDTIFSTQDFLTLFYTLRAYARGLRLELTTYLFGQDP
Sequence of MOR (P33535 whole entry): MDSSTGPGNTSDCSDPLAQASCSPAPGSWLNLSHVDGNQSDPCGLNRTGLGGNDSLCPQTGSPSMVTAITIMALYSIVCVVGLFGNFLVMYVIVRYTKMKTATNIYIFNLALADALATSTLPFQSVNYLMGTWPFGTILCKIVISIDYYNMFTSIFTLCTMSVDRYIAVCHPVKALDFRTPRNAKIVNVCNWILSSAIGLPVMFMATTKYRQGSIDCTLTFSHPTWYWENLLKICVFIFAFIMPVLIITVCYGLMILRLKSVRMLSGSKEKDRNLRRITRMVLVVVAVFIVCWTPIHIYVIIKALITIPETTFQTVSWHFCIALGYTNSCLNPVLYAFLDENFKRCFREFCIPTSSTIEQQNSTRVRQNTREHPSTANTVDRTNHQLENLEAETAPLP

For orientation: Cmax means the maximum level reached in the sampled fluid or tissue. For orientation: Tmax means the time at which the peak concentration occurs. In general, half-life refers to the time needed for the level to fall by half in the phase considered. A word on the AUC(0-inf): it is total exposure, with the tail of the curve extrapolated. Lower therefore signals low exposure. A word on the Ki: it is the equilibrium dissociation constant of an inhibitor or competing ligand from its target. As for `CCN1CC2(CCN(CCc3cc(F)ccc3F)CC2)O[C@H](C)C1=O` [WLB-73502, (R)-9-(2,5-difluorophenethyl)-4-ethyl-2-methyl-1-oxa-4,9-diazaspiro[5.5]undecan-3-one], the “cAMP lgτ (operational efficacy, G-protein pathway)” value at human MOR [1] stood at 1.58. Also, on human MOR [2], the “effect on β-arrestin-2 recruitment” value is reported as “no effect”. Besides, on S1R (σ1R), the “Ki without DPH/Ki with DPH” value stood at 0.9. Also, the “potency relative to morphine, paw pressure” value in the data set on male Wistar rats [3] (more potent than morphine) was ~4 fold and 3 fold. In addition, the “maximal efficacy, paw pressure” value in the data set with male Wistar rats [3] was at least 80%. Besides, the “potency relative to morphine, tail flick” value in the data set with male Wistar rats [4] (more potent than morphine) is given as about 4 fold. Moreover, in the data set on male Wistar rats [4], the “maximal effect, tail flick” value was at least 95%. Further, the “potency relative to morphine, carrageenan” value in the data set with male Wistar rats [5] (more potent than morphine) was found to be 2 fold. The “maximal effect, carrageenan mechanical allodynia” value in the data set with male Wistar rats [5] is reported as at least 80%. The “potency relative to morphine, MIA” value in the data set on male Wistar rats [6] (more potent than morphine) is reported as 2 fold. The “maximal effect, MIA mechanical allodynia” value in the data set with male Wistar rats [6] was at least 95%. Further, in the data set on male Wistar rats [7] (more potent than morphine), the “potency relative to morphine, SNI” value was found to be 8 fold. In addition, the “potency relative to oxycodone, SNI” value in the data set with male Wistar rats [7] (more potent than oxycodone) came out at 3 fold. The “maximal effect, SNI mechanical allodynia” value in the data set with male Wistar rats [7] was 91.2 ± 5.9%. Besides, in the data set on male Wistar rats [8], the “Antinociceptive efficacy, average of the pain models” value amounted to 75%. The intestinal transit inhibition result with male Wistar rats [9] (2.5 mg/kg i.p.) is “did not significantly inhibit”; in the data set on male Wistar rats [9] (5 mg/kg i.p.), “did not significantly inhibit”; with male Wistar rats [9] (10 mg/kg i.p.) it was 19%; with male Wistar rats [9] (20 mg/kg i.p.) it was 59%. In addition, the “minute volume (MV) inhibition” value with male Wistar rats [10] (1.25 mg/kg i.p.) is “did not significantly change MV”; in the data set on male Wistar rats [10] (5 mg/kg i.p.) it was “did not significantly change MV”; in the data set on male Wistar rats [10] (10 mg/kg i.p.) it was about 30%; with male Wistar rats [10] (20 mg/kg i.p.) it was about 30%. In data set [11] (3 mg/kg i.p.), the “Brain-to-plasma ratio (AUC brain/AUC plasma)” value turned out to be 2.57. For the same compound, the Cmax in data set [11] (Wistar, brain, ip, 3 mg/kg) was found to be 982 ± 191 ng/g; in data set [11] (Wistar, plasma, ip, 3 mg/kg), 441 ± 73 ng/mL; in [13] (ferret, plasma, ip, 1 mg/kg) it was 620 ± 98 ng/mL. The Tmax was 4.8 min in [11] (Wistar, brain, ip, 3 mg/kg, 3 mg/kg i.p.); 4.8 min in data set [11] (Wistar, plasma, ip, 3 mg/kg, 3 mg/kg i.p.); 5 min in data set [11] (Wistar, plasma, ip, 3 mg/kg, 3 mg/kg i.p., first sampling time). Moreover, the half-life in data set [11] (Wistar, brain, ip, 3 mg/kg, t1/2, brain, 3 mg/kg i.p.) was 20.4 min. Further, the AUC(0-inf) in [11] (Wistar, plasma, ip, 3 mg/kg) was 136 ± 15 ng·h/mL; in data set [13] (ferret, plasma, ip, 1 mg/kg) it was 2460 ± 625 ng·h/mL. Moreover, the “AUC0–∞” value in [11] (brain, 3 mg/kg i.p.) was 350 ± 40 (ng·h/g). For the same compound, the Plasma concentration was found to be 82 ± 3.2 ng/mL in [12] (0.5 mg/kg s.c. b.i.d., Day 28, 35–40 min after administration); 47.3 ± 3.8 ng/mL in [12] (0.5 mg/kg s.c., Day 1, 35–40 min after administration); 283.7 ± 10.4 ng/mL in data set [12] (1.5 mg/kg s.c. b.i.d., Day 28, 35–40 min after administration); 174.9 ± 7.4 ng/mL in data set [12] (1.5 mg/kg s.c., Day 1, 35–40 min after administration); 550.6 ± 33.8 ng/mL in data set [12] (3 mg/kg s.c. b.i.d., Day 28, 35–40 min after administration); 361 ± 24.7 ng/mL in data set [12] (3 mg/kg s.c., Day 1, 35–40 min after administration). In [13] (higher in ferrets), the “AUC in ferrets at 1 mg/kg relative to rats at 3 mg/kg” value came to 18 fold. Also, at MOR, the receptor occupancy at 3 mg/kg came to 50%. The inhibition constant (Ki) is 64 nM on human MOR [14] and 118 nM on human S1R. The “selectivity against target panel” value in data set [15] is listed as “selective”. Besides, the “naloxone-precipitated withdrawal signs” value with mice is reported as “not detected”. Also, the “emetic response (retching and vomiting, words)” value in data set [16] (0.5 mg/kg i.p.) and in [16] (1 mg/kg i.p.) was “did not induce any emetic response” in each case. Further, the nausea-like global score in data set [16] (0.5 mg/kg i.p.) is recorded as about 2; in data set [16] (1 mg/kg i.p.) it was about 4.
Take `COc1ccc2c(c1)[C@]13CCCC[C@@H]1[C@H](C2)N(C)CC3` [dextromethorphan, Dextromethorphan, reference compound]: at S1R (σ1R), the “Ki without DPH/Ki with DPH” value is on record as 9.0.
Take `CN1CC[C@]23c4c5ccc(O)c4O[C@H]2[C@@H](O)C=C[C@H]3[C@H]1C5` [morphine, Morphine, reference compound]: the “maximal efficacy, paw pressure” value in the data set on male Wistar rats [3] is reported as at least 80%. The “maximal effect, tail flick” value with male Wistar rats [4] is at least 95%. For the same compound, the “maximal effect, carrageenan mechanical allodynia” value in the data set on male Wistar rats [5] was at least 80%. Further, the “maximal effect, MIA mechanical allodynia” value with male Wistar rats [6] is reported as at least 95%. In addition, the “maximal effect, SNI mechanical allodynia” value in the data set on male Wistar rats [7] worked out at 82.2 ± 11.1%. Further, on S1R, the “effect on [3H]-(+)-pentazocine specific binding in rat cortex and striatum” value is “neither morphine nor oxycodone had a significant effect”. In data set [16] (0.5 mg/kg s.c.), this compound had a nausea-like global score of about 12. Moreover, in data set [16] (0.5 mg/kg s.c., 4 h period), the retches is 2.17 ± 0.60 and the vomits came out at 1.17 ± 0.65.
On to `COc1ccc2c3c1O[C@H]1C(=O)CC[C@@]4(O)[C@@H](C2)N(C)CC[C@]314` [oxycodone, reference compound], for which the “β-Arrestin lgτ” value on human MOR [2] is listed as −0.28. The “maximal efficacy, paw pressure” value in the data set on male Wistar rats [3] was at least 80%. In addition, the “maximal effect, tail flick” value with male Wistar rats [4] is at least 95%. In addition, the “maximal effect, carrageenan mechanical allodynia” value in the data set on male Wistar rats [5] is at least 80%. Moreover, the “maximal effect, MIA mechanical allodynia” value in the data set with male Wistar rats [6] is at least 95%. Moreover, in the data set with male Wistar rats [7], the “maximal effect, SNI mechanical allodynia” value was found to be 74.9 ± 7.5%. Further, the intestinal transit inhibition result was “no effect” in the data set with male Wistar rats [9] (2.5 mg/kg i.p.), 72% in the data set on male Wistar rats [9] (5 mg/kg i.p.) and 93% in the data set on male Wistar rats [9] (10 mg/kg i.p.). Besides, the entries for the “minute volume (MV) inhibition” value in the data set with male Wistar rats [10] (1.25 mg/kg i.p.), in the data set on male Wistar rats [10] (5 mg/kg i.p.) and in the data set with male Wistar rats [10] (10 mg/kg i.p.) were “did not significantly modify MV”, 30% and 50%, respectively.
